Test [1] concerns the target T1, Serine/threonine-protein kinase Chk1 (Homo sapiens) (UniProt O14757).
T1 sequence (whole entry): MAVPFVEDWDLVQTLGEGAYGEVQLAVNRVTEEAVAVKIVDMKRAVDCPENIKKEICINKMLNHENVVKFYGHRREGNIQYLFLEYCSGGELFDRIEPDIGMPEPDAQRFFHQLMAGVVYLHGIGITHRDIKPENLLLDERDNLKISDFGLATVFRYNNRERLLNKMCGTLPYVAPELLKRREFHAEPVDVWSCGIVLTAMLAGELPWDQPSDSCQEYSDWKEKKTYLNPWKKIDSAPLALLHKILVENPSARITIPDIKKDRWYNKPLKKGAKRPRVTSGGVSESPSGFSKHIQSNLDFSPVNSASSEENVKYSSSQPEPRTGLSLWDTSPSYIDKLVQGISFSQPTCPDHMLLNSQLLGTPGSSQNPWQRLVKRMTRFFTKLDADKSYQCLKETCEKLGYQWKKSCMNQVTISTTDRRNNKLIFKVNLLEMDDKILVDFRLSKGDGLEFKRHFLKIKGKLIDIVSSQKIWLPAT
Put plainly: Inhibition of human recombinant CHK1 at 40 nM related to control ULK1.

Test [2] concerns the target Mitogen-activated protein kinase kinase kinase 20 (Homo sapiens) (UniProt Q9NYL2). Put plainly: Inhibition of human recombinant ZAK at 40 nM in presence of ATP by radiometric assay relative to control.
Test [3] addresses ALK tyrosine kinase receptor (Homo sapiens) (UniProt Q9UM73). The experiment in a line: Inhibition of human recombinant ALK at 500 nM related to control ULK1. The procedure, abridged:
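Panel of 327 recombinant human kinases, each assayed in vitro by radiometric activity assay in duplicate at a single inhibitor concentration per compound, chosen with reference to its ULK1 inhibition. Activity remaining was expressed as percent of vehicle control, and percent inhibition was calculated as 100 minus percent activity remaining.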

For test [4], the target named is Cyclin-dependent kinase 13 (Homo sapiens) (UniProt Q14004). Put plainly: Inhibition of human recombinant CHED at 500 nM related to control ULK1.
Test [5] addresses Serine/threonine-protein kinase SIK2 (Homo sapiens) (UniProt Q9H0K1). The experiment in a line: Inhibition of human recombinant QIK at 500 nM in presence of ATP by radiometric assay relative to control.
Test [6] addresses SRSF protein kinase 1 (Homo sapiens) (UniProt Q96SB4). The experiment in a line: Inhibition of human recombinant SRPK1 at 500 nM related to control ULK1.
For test [7], the target named is Receptor tyrosine-protein kinase erbB-4 (Homo sapiens) (UniProt Q15303). Put plainly: Inhibition of human recombinant ErbB4 at 500 nM in presence of ATP by radiometric assay relative to control.
Test [8] concerns the target T2, Testis-specific serine/threonine-protein kinase 1 (Homo sapiens) (UniProt Q9BXA7).
T2 sequence (whole entry): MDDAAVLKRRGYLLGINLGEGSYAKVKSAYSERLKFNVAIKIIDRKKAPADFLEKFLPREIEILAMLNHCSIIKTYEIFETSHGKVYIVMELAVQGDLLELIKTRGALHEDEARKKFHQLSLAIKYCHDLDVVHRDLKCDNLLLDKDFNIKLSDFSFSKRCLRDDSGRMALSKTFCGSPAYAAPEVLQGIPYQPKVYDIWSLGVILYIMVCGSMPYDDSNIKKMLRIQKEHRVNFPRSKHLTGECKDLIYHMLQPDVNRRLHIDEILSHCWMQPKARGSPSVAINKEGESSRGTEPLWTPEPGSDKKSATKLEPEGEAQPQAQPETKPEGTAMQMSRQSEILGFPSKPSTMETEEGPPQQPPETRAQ
Put plainly: Inhibition of human recombinant TSSK1 at 500 nM related to control ULK1.

Test [9] deals with Wee1-like protein kinase 2 (Homo sapiens) (UniProt P0C1S8). Put plainly: Inhibition of human recombinant Wee1B at 500 nM related to control ULK1.
Sequence of Wee1-like protein kinase 2 (Homo sapiens) (P0C1S8 whole entry, looked up): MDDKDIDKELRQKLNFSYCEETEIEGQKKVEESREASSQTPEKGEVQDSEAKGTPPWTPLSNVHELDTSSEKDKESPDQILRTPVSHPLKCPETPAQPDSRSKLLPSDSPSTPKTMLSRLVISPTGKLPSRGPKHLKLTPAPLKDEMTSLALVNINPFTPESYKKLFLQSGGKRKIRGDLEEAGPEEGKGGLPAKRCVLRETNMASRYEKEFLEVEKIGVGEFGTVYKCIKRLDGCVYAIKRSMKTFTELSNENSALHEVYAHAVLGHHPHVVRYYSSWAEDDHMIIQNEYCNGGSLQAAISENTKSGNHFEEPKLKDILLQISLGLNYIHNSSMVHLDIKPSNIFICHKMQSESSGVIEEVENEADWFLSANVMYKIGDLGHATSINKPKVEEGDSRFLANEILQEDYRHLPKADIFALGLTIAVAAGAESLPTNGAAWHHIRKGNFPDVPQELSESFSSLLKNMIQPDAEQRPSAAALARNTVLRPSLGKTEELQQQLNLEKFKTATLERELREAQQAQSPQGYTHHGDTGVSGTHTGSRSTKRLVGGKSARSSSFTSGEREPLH
Test [10] deals with Mitogen-activated protein kinase kinase kinase 20 (Homo sapiens) (UniProt Q9NYL2). The experiment in a line: Inhibition of human recombinant ZAK at 15 nM in presence of ATP by radiometric assay relative to control.
Sequence of Mitogen-activated protein kinase kinase kinase 20 (Homo sapiens) (Q9NYL2 2-800 limits assumed): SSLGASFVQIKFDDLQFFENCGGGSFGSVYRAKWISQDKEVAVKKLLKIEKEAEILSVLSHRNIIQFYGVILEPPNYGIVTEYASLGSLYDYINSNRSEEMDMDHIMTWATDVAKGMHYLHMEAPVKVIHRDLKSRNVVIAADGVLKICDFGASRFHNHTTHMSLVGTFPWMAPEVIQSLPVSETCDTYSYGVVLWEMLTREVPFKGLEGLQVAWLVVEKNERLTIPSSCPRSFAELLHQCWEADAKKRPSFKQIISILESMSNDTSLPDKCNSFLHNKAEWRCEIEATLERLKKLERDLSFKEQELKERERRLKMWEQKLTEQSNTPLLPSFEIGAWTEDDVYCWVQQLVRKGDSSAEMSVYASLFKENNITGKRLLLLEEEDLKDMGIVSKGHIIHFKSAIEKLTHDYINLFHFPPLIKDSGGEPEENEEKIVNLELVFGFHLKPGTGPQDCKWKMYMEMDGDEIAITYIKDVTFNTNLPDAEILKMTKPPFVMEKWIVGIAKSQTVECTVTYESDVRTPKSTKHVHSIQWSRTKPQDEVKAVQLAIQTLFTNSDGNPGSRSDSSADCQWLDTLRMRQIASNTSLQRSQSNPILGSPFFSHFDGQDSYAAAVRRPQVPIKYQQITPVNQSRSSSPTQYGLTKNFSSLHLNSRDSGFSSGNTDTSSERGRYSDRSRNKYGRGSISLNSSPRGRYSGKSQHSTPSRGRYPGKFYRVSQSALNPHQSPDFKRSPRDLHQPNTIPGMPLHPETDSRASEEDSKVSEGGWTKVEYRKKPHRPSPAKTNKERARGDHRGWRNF
Test [11] addresses Ribosomal protein S6 kinase alpha-4 (Homo sapiens) (UniProt O75676). Put plainly: Inhibition of human recombinant MSK2 at 15 nM in presence of ATP by radiometric assay relative to control.
Test [12] addresses Casein kinase I isoform gamma-1 (Homo sapiens) (UniProt Q9HCP0). The experiment in a line: Inhibition of human recombinant CK1g1 at 15 nM in presence of ATP by radiometric assay relative to control.
The target of test [13] is T3, Tyrosine-protein kinase JAK3 (Homo sapiens) (UniProt P52333).
T3 sequence (whole entry): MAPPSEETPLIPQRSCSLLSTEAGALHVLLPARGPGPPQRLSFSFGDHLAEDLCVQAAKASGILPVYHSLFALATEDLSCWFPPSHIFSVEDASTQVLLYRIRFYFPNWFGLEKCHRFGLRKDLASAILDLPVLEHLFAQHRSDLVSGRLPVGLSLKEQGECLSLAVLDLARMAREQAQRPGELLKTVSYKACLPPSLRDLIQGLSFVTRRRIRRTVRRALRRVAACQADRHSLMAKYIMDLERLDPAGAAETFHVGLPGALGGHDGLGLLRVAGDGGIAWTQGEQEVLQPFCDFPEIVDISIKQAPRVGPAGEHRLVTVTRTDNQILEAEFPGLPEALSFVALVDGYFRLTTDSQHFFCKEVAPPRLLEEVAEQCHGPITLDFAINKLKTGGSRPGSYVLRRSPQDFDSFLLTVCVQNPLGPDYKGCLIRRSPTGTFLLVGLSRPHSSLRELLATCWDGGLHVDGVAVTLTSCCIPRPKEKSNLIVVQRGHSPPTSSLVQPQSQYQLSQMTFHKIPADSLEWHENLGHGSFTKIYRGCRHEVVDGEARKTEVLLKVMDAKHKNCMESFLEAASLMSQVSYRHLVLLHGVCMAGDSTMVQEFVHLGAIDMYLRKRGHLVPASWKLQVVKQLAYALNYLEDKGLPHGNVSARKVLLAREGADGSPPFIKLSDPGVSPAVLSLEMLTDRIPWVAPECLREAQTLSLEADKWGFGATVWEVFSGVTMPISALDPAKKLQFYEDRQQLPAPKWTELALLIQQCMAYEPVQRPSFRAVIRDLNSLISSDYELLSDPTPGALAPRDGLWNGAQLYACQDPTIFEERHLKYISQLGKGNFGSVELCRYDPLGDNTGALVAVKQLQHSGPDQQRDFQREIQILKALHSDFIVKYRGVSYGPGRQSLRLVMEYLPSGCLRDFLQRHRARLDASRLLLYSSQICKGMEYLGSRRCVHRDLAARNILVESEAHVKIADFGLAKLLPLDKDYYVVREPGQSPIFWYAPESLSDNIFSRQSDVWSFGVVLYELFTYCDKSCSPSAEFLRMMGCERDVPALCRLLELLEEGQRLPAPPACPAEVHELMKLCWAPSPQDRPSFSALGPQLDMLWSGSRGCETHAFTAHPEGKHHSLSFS
The experiment in a line: Inhibition of human recombinant JAK3 at 15 nM in presence of ATP by radiometric assay relative to control.

In test [14] the target is Tyrosine-protein kinase Lck (Homo sapiens) (UniProt P06239). The experiment in a line: Inhibition of human recombinant LCK at 15 nM related to control ULK1.

SMILES strings stand for the structures.

Sequence of SRSF protein kinase 1 (Homo sapiens) (Q96SB4 whole entry): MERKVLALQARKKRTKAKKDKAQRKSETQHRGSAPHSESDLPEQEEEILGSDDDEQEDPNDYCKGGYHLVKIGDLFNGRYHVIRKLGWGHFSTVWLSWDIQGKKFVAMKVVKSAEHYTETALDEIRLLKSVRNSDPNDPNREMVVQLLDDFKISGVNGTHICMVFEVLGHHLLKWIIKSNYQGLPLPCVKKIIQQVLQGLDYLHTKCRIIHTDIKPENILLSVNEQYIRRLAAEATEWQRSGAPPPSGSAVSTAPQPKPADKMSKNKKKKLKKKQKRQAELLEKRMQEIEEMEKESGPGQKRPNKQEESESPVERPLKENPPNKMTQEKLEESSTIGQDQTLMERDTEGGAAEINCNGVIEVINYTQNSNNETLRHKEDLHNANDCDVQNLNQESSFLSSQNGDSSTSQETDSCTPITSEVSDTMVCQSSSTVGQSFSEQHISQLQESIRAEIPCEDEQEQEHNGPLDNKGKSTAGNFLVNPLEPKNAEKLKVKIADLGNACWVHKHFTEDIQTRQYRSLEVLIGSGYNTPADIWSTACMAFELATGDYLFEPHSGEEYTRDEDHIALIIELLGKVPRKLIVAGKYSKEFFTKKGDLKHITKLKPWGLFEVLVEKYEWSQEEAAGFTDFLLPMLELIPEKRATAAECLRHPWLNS
Sequence of Ribosomal protein S6 kinase alpha-4 (Homo sapiens) (O75676 whole entry, looked up, canonical isoform): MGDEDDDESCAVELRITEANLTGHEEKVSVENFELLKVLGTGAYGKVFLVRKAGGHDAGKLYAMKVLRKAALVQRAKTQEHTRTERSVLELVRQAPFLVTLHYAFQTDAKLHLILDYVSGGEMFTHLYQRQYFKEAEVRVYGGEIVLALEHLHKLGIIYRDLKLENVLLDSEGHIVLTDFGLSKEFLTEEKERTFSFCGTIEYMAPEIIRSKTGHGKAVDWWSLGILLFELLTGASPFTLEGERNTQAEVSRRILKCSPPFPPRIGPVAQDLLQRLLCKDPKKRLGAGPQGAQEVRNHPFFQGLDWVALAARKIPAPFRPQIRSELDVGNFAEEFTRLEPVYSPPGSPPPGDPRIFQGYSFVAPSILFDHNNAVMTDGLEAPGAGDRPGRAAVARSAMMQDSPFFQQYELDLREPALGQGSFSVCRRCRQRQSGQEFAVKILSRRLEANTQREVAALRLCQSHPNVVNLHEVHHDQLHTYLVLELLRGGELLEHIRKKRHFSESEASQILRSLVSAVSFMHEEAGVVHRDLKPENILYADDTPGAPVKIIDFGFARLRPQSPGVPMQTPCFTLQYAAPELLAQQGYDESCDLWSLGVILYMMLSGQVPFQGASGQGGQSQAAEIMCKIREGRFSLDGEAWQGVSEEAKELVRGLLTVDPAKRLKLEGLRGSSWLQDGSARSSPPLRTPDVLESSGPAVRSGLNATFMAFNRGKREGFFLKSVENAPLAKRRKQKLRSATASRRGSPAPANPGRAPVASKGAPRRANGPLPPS
Sequence of ALK tyrosine kinase receptor (Homo sapiens) (Q9UM73 19-1620 limits assumed): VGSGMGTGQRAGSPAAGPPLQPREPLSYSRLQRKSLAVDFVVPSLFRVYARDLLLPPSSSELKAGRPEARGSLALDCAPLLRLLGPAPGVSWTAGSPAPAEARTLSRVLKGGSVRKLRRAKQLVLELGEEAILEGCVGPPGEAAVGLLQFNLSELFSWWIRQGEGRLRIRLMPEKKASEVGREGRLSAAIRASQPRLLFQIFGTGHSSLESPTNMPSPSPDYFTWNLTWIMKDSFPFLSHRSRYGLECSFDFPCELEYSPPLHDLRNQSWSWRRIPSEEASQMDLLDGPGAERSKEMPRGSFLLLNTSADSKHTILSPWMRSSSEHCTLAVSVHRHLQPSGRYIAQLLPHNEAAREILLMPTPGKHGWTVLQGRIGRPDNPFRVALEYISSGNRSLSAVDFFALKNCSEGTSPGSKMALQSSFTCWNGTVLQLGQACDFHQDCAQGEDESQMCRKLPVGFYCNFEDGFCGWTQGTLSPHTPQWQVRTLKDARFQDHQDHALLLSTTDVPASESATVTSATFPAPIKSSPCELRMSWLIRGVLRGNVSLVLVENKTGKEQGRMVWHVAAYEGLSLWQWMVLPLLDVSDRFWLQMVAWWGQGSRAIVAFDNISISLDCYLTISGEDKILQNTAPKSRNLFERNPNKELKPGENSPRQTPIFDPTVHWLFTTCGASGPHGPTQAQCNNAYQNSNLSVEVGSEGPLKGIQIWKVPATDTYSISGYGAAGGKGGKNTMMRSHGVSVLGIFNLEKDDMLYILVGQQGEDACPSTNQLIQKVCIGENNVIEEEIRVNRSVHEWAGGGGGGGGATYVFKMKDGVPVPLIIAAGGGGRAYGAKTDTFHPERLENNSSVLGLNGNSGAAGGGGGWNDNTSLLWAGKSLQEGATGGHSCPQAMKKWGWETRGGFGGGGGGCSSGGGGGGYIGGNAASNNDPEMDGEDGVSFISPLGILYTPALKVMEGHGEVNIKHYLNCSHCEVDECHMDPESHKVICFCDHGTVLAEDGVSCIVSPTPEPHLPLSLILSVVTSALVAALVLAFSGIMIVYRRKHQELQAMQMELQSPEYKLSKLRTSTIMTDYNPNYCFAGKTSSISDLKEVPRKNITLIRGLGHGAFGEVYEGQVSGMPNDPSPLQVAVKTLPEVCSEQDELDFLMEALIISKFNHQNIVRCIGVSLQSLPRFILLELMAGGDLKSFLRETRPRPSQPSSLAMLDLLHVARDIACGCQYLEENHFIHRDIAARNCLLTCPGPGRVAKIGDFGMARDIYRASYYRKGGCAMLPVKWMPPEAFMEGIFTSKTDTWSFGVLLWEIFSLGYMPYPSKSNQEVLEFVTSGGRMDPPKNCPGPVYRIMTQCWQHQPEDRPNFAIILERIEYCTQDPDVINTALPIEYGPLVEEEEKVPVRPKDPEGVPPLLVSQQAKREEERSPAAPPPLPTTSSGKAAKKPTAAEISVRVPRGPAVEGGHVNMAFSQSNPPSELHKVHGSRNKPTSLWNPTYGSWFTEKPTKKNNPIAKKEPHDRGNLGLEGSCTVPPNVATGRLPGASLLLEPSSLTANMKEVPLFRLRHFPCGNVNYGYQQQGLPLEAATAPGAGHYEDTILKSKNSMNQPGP
Sequence of Casein kinase I isoform gamma-1 (Homo sapiens) (Q9HCP0 whole entry, looked up, canonical isoform): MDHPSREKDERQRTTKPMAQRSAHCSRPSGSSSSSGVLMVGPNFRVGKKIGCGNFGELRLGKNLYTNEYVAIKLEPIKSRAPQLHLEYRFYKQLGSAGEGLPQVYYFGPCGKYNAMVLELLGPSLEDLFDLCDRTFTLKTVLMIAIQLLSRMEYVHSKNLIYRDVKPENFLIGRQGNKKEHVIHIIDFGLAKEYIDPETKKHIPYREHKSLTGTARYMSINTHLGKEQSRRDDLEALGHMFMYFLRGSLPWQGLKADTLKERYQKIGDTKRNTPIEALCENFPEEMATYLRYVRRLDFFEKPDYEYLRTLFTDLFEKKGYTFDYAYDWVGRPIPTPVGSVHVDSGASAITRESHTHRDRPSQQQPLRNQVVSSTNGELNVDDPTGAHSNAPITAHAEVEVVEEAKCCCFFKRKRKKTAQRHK

What is called inhibition is the share of the control response that was lost under treatment. For `O=C(N[C@@H](C1CC1)C(F)(F)F)c1cc(-c2cnn3cc(-c4ccc(F)cc4)cnc23)cs1`, the fold change (FC) in test [1] came out at 0. For the same molecule, in [2], the inhibition came to 0%.
For the molecule `CNC(=O)c1ccccc1Oc1nc(Nc2cc(OC)c(OC)c(OC)c2)ncc1Br`, the fold change (FC) in test [3] is 0; in test [4] it was 0; in test [6] it was 0.14; in [8], 0; in test [9], 0.03. Further, the inhibition in test [5] and in test [7] was 0% in each case.
For `CC(C)[C@H](NC(=O)c1cc(-c2cnn3cc(-c4ccc(OCCN5CCCCC5)cc4)cnc23)cs1)C(F)(F)F`, the inhibition was determined as 26% in [10], 0% in test [11], 0% in test [12] and 0% in [13]. Further, the fold change (FC) in test [14] amounted to 0.13.

Values taken from ChEMBL document CHEMBL5653631, “A Potent and Selective ULK1 Inhibitor Suppresses Autophagy and Sensitizes Cancer Cells to Nutrient Stress” (iScience, 2018).
